Experimental data pooled from the literature.
Target: Serine/threonine-protein kinase MAK (MAK, Homo sapiens, UniProt P20794)
One construct used (P20794 1-623): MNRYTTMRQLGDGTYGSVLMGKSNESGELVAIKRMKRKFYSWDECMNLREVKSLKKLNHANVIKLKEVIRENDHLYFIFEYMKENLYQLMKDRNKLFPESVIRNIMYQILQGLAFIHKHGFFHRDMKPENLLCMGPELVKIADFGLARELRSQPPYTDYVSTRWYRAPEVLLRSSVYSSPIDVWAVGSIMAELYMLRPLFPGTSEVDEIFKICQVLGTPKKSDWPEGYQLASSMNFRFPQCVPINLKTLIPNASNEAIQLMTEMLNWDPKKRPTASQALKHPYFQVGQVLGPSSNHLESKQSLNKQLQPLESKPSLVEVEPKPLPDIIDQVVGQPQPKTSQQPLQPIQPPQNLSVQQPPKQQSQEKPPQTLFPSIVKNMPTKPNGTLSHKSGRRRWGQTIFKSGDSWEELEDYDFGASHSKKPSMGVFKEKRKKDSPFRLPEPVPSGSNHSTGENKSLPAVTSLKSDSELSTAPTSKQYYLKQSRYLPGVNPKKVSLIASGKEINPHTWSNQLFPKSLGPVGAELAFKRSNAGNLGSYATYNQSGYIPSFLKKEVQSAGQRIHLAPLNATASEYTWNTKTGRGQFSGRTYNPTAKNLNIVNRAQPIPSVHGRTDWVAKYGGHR

COc1ccnn2ncc(-c3ccnc(N(C)C)n3)c12 gave a remaining binding of 100% (binding; 1 µM).
O=C(NCC1CCOCC1)c1n[nH]cc1NC(=O)c1c(F)cccc1F has a remaining binding of 56% (binding, competition with immobilised ligand; 1 µM).
With CCCCN(CCCC)C(=O)CN1C[C@H](c2cc(OC)c3c(c2)OCO3)[C@@H](C(=O)O)[C@@H]1CC(C)(C)CCC the remaining binding was 100% (cell-free assay, competition with immobilised ligand; 1 µM).
The remaining binding of O=C(NCCCN1CCOCC1)c1ccc(Nc2nccc(-c3cc4ccccc4s3)n2)cc1 is reported as 100% (binding, competition with immobilised ligand; 1 µM).
With O=C(Nc1cnc(Oc2ccc(F)cc2)nc1)N1CCc2ncccc2[C@@H]1c1ccc(F)cc1 the remaining binding was 100% (cell-free assay, competition with immobilised ligand; 1 µM).
The remaining binding of COc1ncc2cc3ccccc3nc2c1C#N is reported as 87% (binding, competition with immobilised ligand; 5 µM).
With CN(C)c1nccc(-c2cnn3ncccc23)n1 the remaining binding was 100% (binding; 1 µM).
O=C(O)[C@H]1[C@H](Cn2nnc3ccccc3c2=O)CC[C@@H]1C(=O)c1ccc(OCCC2CCOCC2)cc1 gave a remaining binding of 95% (binding, competition with immobilised ligand; 1 µM).
With c1cncc(-c2cccc(Nc3nccc(NC4CCCCC4)n3)c2)c1 the remaining binding was 61% (binding, competition with immobilised ligand; 10 µM).
With N[C@H]1CCN(c2nccc(-c3cnn4ncccc34)n2)C1 the remaining binding was 78% (binding; 1 µM).
The remaining binding of COc1cnc(Nc2cccc(S(N)(=O)=O)c2)nc1N1CCN(c2ccccc2)CC1 is reported as 100% (binding, competition with immobilised ligand; 1 µM).
The remaining binding of C[C@@H](c1cccc(C#N)c1)n1cc(Cl)cc(C(N)=O)c1=N is reported as 94% (binding, competition with immobilised ligand; 1 µM).
CC1CCCN1c1nccc(-c2cnn3ncccc23)n1 (stereo not shown) has a remaining binding of 100% (binding; 1 µM).
With CNC(=O)Nc1ccc2c(c1)[C@@]1(CC2)OC(=O)N(CC(=O)N(Cc2ccc(F)cc2)[C@@H](C)C(F)(F)F)C1=O the remaining binding was 100% (cell-free assay, competition with immobilised ligand; 1 µM).
CN(c1nccc(-c2cnn3ncccc23)n1)C1CC1 gave a remaining binding of 100% (binding; 1 µM).
For O=C(c1ccc(Nc2nccc(-c3cc4ccccc4s3)n2)cc1)N1CCC(N2CCCC2)CC1, the remaining binding was 100% (binding, competition with immobilised ligand; 1 µM).
For CN(C)c1ncc(F)c(-c2cnn3ncccc23)n1, the remaining binding was 91% (binding; 1 µM).
The remaining binding of Cc1cnc(Nc2ccc(C(=O)N3CCC(N4CCCC4)CC3)cc2)nc1-c1cc2ccccc2s1 is reported as 100% (binding, competition with immobilised ligand; 1 µM).
C[C@H]1CCN(c2nccc(-c3cnn4ncccc34)n2)C1 gave a remaining binding of 66% (binding; 1 µM).
With CNC(=O)[C@@H]1CC[C@@H](n2c(-c3ccc4cnccc4c3)nc3ccc(C(=O)NCc4cccc(C(N)=O)c4)cc32)C1 the remaining binding was 80% (binding, competition with immobilised ligand; 1 µM).
The remaining binding of NS(=O)(=O)c1cc(NC(=O)Cc2ccccc2)ccc1Oc1cccc(Cl)c1 is reported as 100% (cell-free assay, competition with immobilised ligand; 1 µM).
CCN1CCN(Cc2ccc(C(=O)Nc3ccc(C)c(Oc4ccc5c(c4)CC(=O)N5)c3)cc2C(F)(F)F)CC1 has a remaining binding of 100% (binding, competition with immobilised ligand; 1 µM).
